Results as given in article PMC5788008 (Current drug discovery technologies, 2017).
≈ marks a conversion by molar mass, not a printed value. Read-outs that look alike come from different tables or passages of the source.

Tests used:
P. aeruginosa MetRS [1] = target: T1, P. aeruginosa MetRS (Pseudomonas aeruginosa, UniProt Q9HYC7)
T1 sequence (Q9HYC7 1-677): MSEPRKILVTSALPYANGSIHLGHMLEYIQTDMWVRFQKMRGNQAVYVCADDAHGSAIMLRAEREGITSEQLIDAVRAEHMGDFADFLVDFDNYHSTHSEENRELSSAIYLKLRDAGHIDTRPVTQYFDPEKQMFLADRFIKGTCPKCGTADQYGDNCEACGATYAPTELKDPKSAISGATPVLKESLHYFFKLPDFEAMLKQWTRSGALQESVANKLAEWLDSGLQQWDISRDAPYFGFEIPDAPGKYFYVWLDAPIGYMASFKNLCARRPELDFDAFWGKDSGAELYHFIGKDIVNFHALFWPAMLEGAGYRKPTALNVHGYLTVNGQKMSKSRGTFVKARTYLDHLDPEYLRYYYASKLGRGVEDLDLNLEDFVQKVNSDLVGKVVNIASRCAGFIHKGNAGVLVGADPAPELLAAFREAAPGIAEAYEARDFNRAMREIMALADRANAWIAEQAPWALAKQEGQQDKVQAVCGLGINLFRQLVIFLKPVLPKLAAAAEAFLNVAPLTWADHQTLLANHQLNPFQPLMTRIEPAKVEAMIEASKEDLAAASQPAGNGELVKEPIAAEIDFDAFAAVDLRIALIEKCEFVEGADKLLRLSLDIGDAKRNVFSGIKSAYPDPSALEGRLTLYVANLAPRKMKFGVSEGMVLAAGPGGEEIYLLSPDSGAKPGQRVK

E. coli MetRS = conditions: cited from earlier work
[2] = test system: human embryonic kidney 293 cells (HEK-293); assay: MTT cytotoxicity assay; type: cell-based
H. influenzae = assay: Time-kill study; type: cell-based, Haemophilus influenzae; conditions: 4×MIC
Procedure, shortened: (§1)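 Time-kill following CLSI document M26-A. Growth media were Haemophilus Test Broth and Trypticase Soy Broth. Cultures with compound were sampled at 0, 2, 4, 6 and 24 h and plated for CFU counts. Controls had no compound but an equal amount of DMSO.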

S. aureus (ATCC 29213) = assay: MIC, broth microdilution; type: cell-based, Staphylococcus aureus
P. aeruginosa MetRS [3] = target: T1, P. aeruginosa MetRS; assay: Binding mode; type: biochemical; conditions: for competition with methionine for binding MetRS: 25-300 μM methionine, 2.5 mM ATP; for competition with ATP for binding MetRS: 25-1000 μM ATP, 75 μM methionine
E. faecalis (ATCC 29212) = assay: MIC, broth microdilution; type: cell-based, Enterococcus faecalis
P. aeruginosa MetRS [4] = target: T1, P. aeruginosa MetRS; assay: tRNA aminoacylation assay in SPA format; type: biochemical
S. aureus = assay: Time-kill study; type: cell-based, Staphylococcus aureus; conditions: 4×MIC
Procedure, shortened: as §1

[5] = test system: H. influenzae (ATCC 49766); assay: MIC, broth microdilution; type: cell-based, Haemophilus influenzae
[6] = test system: P. aeruginosa (hypersensitive); assay: MIC, broth microdilution; type: cell-based, Pseudomonas aeruginosa; conditions: P. aeruginosa hypersensitive strain (ATCC 35151)
Procedure, shortened: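 Broth microdilution per CLSI guideline M7-A7, read as MIC in μg/ml. Hypersensitive strain ATCC 35151 was a gift. Compound stocks were 10 mM in DMSO. Three separate sets of assays were run. MIC QC and culture purity were checked with antibiotics specific to each strain, using Etest QC ranges.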

[7] = substrate: Nc1ncnc2c1ncn2[C@@H]1O[C@H](COP(=O)(O)OP(=O)(O)OP(=O)(O)O)[C@@H](O)[C@H]1O; assay: purified protein, by the assay type; conditions: other: substrate ATP, methionine 2 mM; pH 7.5; 37.0 °C
[8] = substrate: CSCC[C@H](N)C(=O)O; assay: purified protein, by the assay type; conditions: other: substrate methionine, ATP 2 mM; pH 7.5; 37.0 °C

**Q.** For Nc1ncnc2c1ncn2[C@@H]1O[C@H](COP(=O)(O)OP(=O)(O)OP(=O)(O)O)[C@@H](O)[C@H]1O [ATP, Adenosine triphosphate], which kcat (P. aeruginosa MetRS [1]; substrate ATP) is on record?
**A.** 24.2 s⁻¹

**Q.** And the Km (E. coli MetRS; E. coli MetRS with ATP)?
**A.** 528 µM

**Q.** What about the kcat (E. coli MetRS; E. coli MetRS with ATP) of the same molecule?
**A.** 74 µM

**Q.** For CC1(C)C=Cc2c(c3c(c4c(=O)c(-c5ccc(O)c(O)c5)coc24)OC(C)(C)CC3)O1 [Isopomiferin, isopomiferin], which “CC50 relative to that of staurosporine” value [2] is on record?
**A.** 10,000 fold

**Q.** And the “mode of inhibition (time-kill)” value (H. influenzae; 0-24 h)?
**A.** bacteriostatic

**Q.** And the “decrease of colony forming units compared to the control” value (H. influenzae; during 24 h)?
**A.** 2 to 5 log10 CFU

**Q.** What about the MIC (S. aureus (ATCC 29213)) of the same molecule?
**A.** 32 µg/mL (≈ 76.1 µM)

**Q.** And the “competition with methionine for binding MetRS” value (P. aeruginosa MetRS [3])?
**A.** not observed to compete

**Q.** And the “competition with methionine for binding MetRS” value (P. aeruginosa MetRS [3]; listed as BM01C11)?
**A.** did not compete

**Q.** And the “competition with ATP for binding MetRS” value (P. aeruginosa MetRS [3])?
**A.** not observed to compete

**Q.** What about the “competition with ATP for binding MetRS” value (P. aeruginosa MetRS [3]; listed as BM01C11) of the same molecule?
**A.** did not compete

**Q.** And the form of inhibition (P. aeruginosa MetRS [3]; IC50 constant as ATP or methionine increased)?
**A.** non-competitive

**Q.** What about the MIC (E. faecalis (ATCC 29212)) of the same molecule?
**A.** 32 µg/mL (≈ 76.1 µM)

**Q.** What about the IC50 (P. aeruginosa MetRS [4]; aminoacylation, 0.1 μM MetRS, compound 200 to 0.4 μM) of the same molecule?
**A.** 70 µM

**Q.** What about the “mode of inhibition (time-kill)” value (S. aureus; 0-24 h) of the same molecule?
**A.** bactericidal

**Q.** And the CFUs in time-kill (S. aureus; first six hours of growth)?
**A.** no CFUs were observed

**Q.** And the MIC [5]?
**A.** Moderate activity

**Q.** What about the MIC [6] of the same molecule?
**A.** 16 µg/mL (≈ 38.1 µM)

**Q.** What does the source list for CSCC[C@H](N)C(=O)O [Methionine]?
**A.** kcat (P. aeruginosa MetRS [1]; substrate methionine): 37.2 s⁻¹; Km (E. coli MetRS; E. coli MetRS with methionine): 21 µM; kcat (E. coli MetRS; E. coli MetRS with methionine): 74 µM

**Q.** For O=c1cc(-c2cc(O)c(O)c(O)c2)oc2cc(O)cc(O)c12 [hieracin], which IC50 (P. aeruginosa MetRS [4]) is on record?
**A.** 8.3 µM

B1: P. aeruginosa MetRS (Pseudomonas aeruginosa PAO1) (protein)
chain: T1 sequence (Q9HYC7 1-677)
**Q.** Which results are given for B1?
**A.** Km [7]: 515 µM; kcat [7]: 24.2 s⁻¹; kcat/Km [7]: 0.05 µM/s; Km [8]: 35 µM; kcat [8]: 37.2 s⁻¹; kcat/Km [8]: 1.1 µM/s
